Calls of active or inactive are those of the source. No cut-off for these calls is given here.
Columns and labels:
[1] = Antiproliferative activity against human NCI-H460/MX20 cells after 48 hrs by MTT assay; format: functional, cell-based; conditions: NCI-H460/MX20, 48 h
How it was run: (§1)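 Colorimetric MTT assay. KB-3-1, NCI-H460 and Bel-7404 cells were seeded at 4000 cells/well; resistant KB/CP4, NCI-H460/MX20 and Bel-7404/CP20 were seeded at 7000 cells/well. Cells were pre-incubated 24 h at 37 °C, 5% CO2, then exposed to a compound concentration series for 48 h with DMSO ≤0.25%. Absorbance read at 570 nm. Quadruplicate wells, three repeats; means ± SD.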

KB 3-1 = assay: Antiproliferative activity against human KB-3-1 cells after 48 hrs by MTT assay; format: functional, cell-based; conditions: KB 3-1, 48 h; how it was run: as §1
[2] = Selectivity ratio of IC50 for human L02 cells to IC50 for human Bel7402 cells
MGC-803 = assay: Antiproliferative activity against human MGC803 cells after 72 hrs by MTT assay; format: functional, cell-based; conditions: MGC-803, 72 h
How it was run: (§2)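 MGC-803 and MCF-7 cells grown in DMEM (MCF-7 with 1× NEAA); Bel-7402 and K562 grown in RPMI 1640; all media with 10% FBS. Cells seeded at 3500/well, pre-incubated 24 h, then exposed to compounds in fresh medium (DMSO ≤0.25%) for 72 h at 37 °C. MTT read-out at 570 nm. Quadruplicate wells, repeated three times; means ± SD (n = 3).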

BEL-7404 tumor cell line = assay: Antiproliferative activity against human Bel7404 cells after 48 hrs by MTT assay; format: functional, cell-based; conditions: BEL-7404, 48 h; how it was run: as §1
[3] = Antiproliferative activity against human BEL7404/CP20 cells after 48 hrs by MTT assay; format: functional, cell-based; conditions: BEL7404/CP20, 48 h; how it was run: as §1
NCI-H460 = assay: Antiproliferative activity against human NCI-H460 cells after 48 hrs by MTT assay; format: functional, cell-based; conditions: NCI-H460, 48 h; how it was run: as §1
MCF7 [4] = assay: Antiproliferative activity against human MCF7 cells after 72 hrs by MTT assay; format: functional, cell-based; conditions: MCF7, 72 h; how it was run: as §2
K562 = assay: Antiproliferative activity against human K562 cells after 72 hrs by MTT assay; format: functional, cell-based; conditions: K562, 72 h; how it was run: as §2
[5] = Selectivity ratio of IC50 for human KB/CP4 cells to IC50 for human KB-3-1 cells
[6] = Antiproliferative activity against human KB/CP4 cells after 48 hrs by MTT assay; format: functional, cell-based; conditions: KB/CP4, 48 h; how it was run: as §1
Bel-7402 [7] = assay: Antiproliferative activity against human Bel7402 cells after 72 hrs by MTT assay; format: functional, cell-based; conditions: Bel-7402, 72 h; how it was run: as §2
Bel-7402 [8] = assay: Antiproliferative activity against human Bel7402 cells at 1 uM after 72 hrs by MTT assay; format: functional, cell-based
MCF7 [9] = assay: Cytotoxicity against human MCF7 cells at 10 to 50 uM after 24 hrs by LDH assay; format: functional, cell-based
How it was run: (§3)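 Membrane integrity assay on MCF-7 and Bel-7402 cells seeded at ~5 × 10^3 per well for 24 h, then given compounds at 10, 20 or 50 μM. Culture medium collected and assayed with CytoTox-ONE LDH reagent for 10 min, followed by stop solution. Fluorescence read at Ex 560/Em 590 nm. Expressed as percentage of unstimulated cells.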

Bel-7402 [10] = assay: Cytotoxicity against human Bel7402 cells at 10 to 50 uM after 24 hrs by LDH assay; format: functional, cell-based; how it was run: as §3
MCF7 [11] = assay: Antitumor activity against human MCF7 cells xenografted in Balb/c nude mouse assessed as tumor growth inhibition at 20 mg/kg/day, iv for 4 weeks relative to control; format: functional; conditions: 672 h, read-out: TGI
How it was run: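 Six-week-old male BALB/c nude mice received 1 × 10^6 MCF-7 cells subcutaneously in the right flank. After 7 d of tumor growth, mice were randomized into groups of six. Dosing was 20 mg/kg iv once daily for 28 days in 10% DMF/2% poloxamer/88% saline. Tumor volume (L × W²/2) and body weight were recorded every 2 days. Inhibition = (1 − mean treated/control tumor weight) × 100%.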

Question: With `C=C1C(=O)[C@]23[C@H](OC(=O)c4cccc(C)c4)[C@H]1CC[C@H]2[C@]12C=CCC(C)(C)[C@H]1[C@H](O)[C@]3(O)OC2` as the compound, how does the IC50 [1] read?
Answer: The IC50 was 14.2 µM.

Question: What about the IC50 (KB 3-1) of the same compound?
Answer: Its IC50 is 6.21 µM.

Question: And the “Ratio IC50” value [2]?
Answer: The value was 14.58.

Question: What about the IC50 (MGC-803) of the same compound?
Answer: The IC50 was 1.02 µM.

Question: What about the IC50 (BEL-7404 tumor cell line) of the same compound?
Answer: Its IC50 is 6.56 µM.

Question: And the IC50 [3]?
Answer: Its IC50 is 3.42 µM.

Question: What about the IC50 (NCI-H460) of the same compound?
Answer: Its IC50 is 2.44 µM.

Question: And the IC50 (MCF7 [4])?
Answer: The IC50 was 0.18 µM.

Question: And the IC50 (K562)?
Answer: Its IC50 is 1.27 µM.

Question: What about the “Ratio IC50” value [5] of the same compound?
Answer: Its value is under 1.

Question: And the IC50 [6]?
Answer: Its IC50 is 1.01 µM.

Question: And the IC50 (Bel-7402 [7])?
Answer: The IC50 was 0.45 µM.

Question: For `C=C1C(=O)[C@@]23[C@@H]4OC(C)(C)O[C@@]25OC[C@]2(C=CCC(C)(C)[C@H]2[C@@H]5O)[C@@H]3CC[C@@H]14`, which IC50 (MGC-803) is on record?
Answer: Its IC50 is 3.61 µM.

Question: What about the IC50 (MCF7 [4]) of the same compound?
Answer: Its IC50 is 1.49 µM.

Question: What about the IC50 (K562) of the same compound?
Answer: Its IC50 is 7.98 µM.

Question: And the IC50 (Bel-7402 [7])?
Answer: The IC50 was 3.66 µM.

Question: What about the Activity (Bel-7402 [8]) of the same compound?
Answer: The Activity was “Active”.

Question: Which IC50 [1] does the source give for `C=C1C(=O)[C@]23[C@H](O)[C@H]1CC[C@H]2[C@]12C=CC(=O)C(C)(C)[C@H]1[C@H](O)[C@]3(O)OC2` here?
Answer: Its IC50 is 54 µM.

Question: And the IC50 (KB 3-1)?
Answer: The IC50 was 16.7 µM.

Question: And the IC50 (MGC-803)?
Answer: Its IC50 is 5.58 µM.

Question: What about the IC50 (BEL-7404 tumor cell line) of the same compound?
Answer: The IC50 was 16.2 µM.

Question: And the IC50 [3]?
Answer: Its IC50 is 15.1 µM.

Question: And the IC50 (NCI-H460)?
Answer: The IC50 was 19.2 µM.

Question: And the IC50 (MCF7 [4])?
Answer: The IC50 was 11.1 µM.

Question: What about the Activity (MCF7 [9]) of the same compound?
Answer: The Activity was “inactive”.

Question: And the IC50 (K562)?
Answer: The IC50 was 2.79 µM.

Question: And the “Ratio IC50” value [5]?
Answer: Its value is under 1.

Question: What about the IC50 [6] of the same compound?
Answer: Its IC50 is 16.1 µM.

Question: And the IC50 (Bel-7402 [7])?
Answer: The IC50 was 3.43 µM.

Question: What about the Activity (Bel-7402 [10]) of the same compound?
Answer: Its Activity is “inactive”.

Question: What about the Activity (Bel-7402 [8]) of the same compound?
Answer: The Activity was “Active”.

Question: For `C=C1C(=O)[C@@]23[C@@H]4OC(C)(C)O[C@@]25OC[C@]2([C@@H](OS(C)(=O)=O)CCC(C)(C)[C@H]2[C@@H]5O)[C@@H]3CC[C@@H]14`, which Activity (Bel-7402 [8]) is on record?
Answer: Its Activity is “Active”.

Question: Which inhibition in vivo at 20 mg/kg/day (MCF7 [11]) does the source give for `O=P1(N(CCCl)CCCl)NCCCO1` (stereo not drawn) [CYCLOPHOSPHAMIDE ANHYDROUS] here?
Answer: Its inhibition in vivo at 20 mg/kg/day is 64.6%.

Question: For `C=C1C(=O)[C@]23[C@H](OC(C)=O)[C@H]1CC[C@H]2[C@]12C=C[C@H](OC(C)=O)C(C)(C)[C@H]1[C@H](O)[C@]3(O)OC2`, which IC50 (MGC-803) is on record?
Answer: Its IC50 is 3.09 µM.

Question: What about the IC50 (MCF7 [4]) of the same compound?
Answer: Its IC50 is 4.13 µM.

Question: And the IC50 (K562)?
Answer: Its IC50 is 1.88 µM.

Question: What about the IC50 (Bel-7402 [7]) of the same compound?
Answer: Its IC50 is 2.07 µM.

Question: What about the Activity (Bel-7402 [8]) of the same compound?
Answer: Its Activity is “Active”.

Question: With `C=C1C(=O)[C@@]23[C@@H]4OC(C)(C)O[C@@]25OC[C@]2([C@@H]6O[C@@H]6CC(C)(C)[C@H]2[C@@H]5O)[C@@H]3CC[C@@H]14` as the compound, how does the IC50 (MGC-803) read?
Answer: The IC50 was 1.42 µM.

Question: And the IC50 (MCF7 [4])?
Answer: Its IC50 is 1.58 µM.

Question: What about the IC50 (K562) of the same compound?
Answer: The IC50 was 1.66 µM.

Question: And the IC50 (Bel-7402 [7])?
Answer: Its IC50 is 1.32 µM.

Question: What about the Activity (Bel-7402 [8]) of the same compound?
Answer: Its Activity is “Active”.

From ChEMBL document CHEMBL3997810, “A Novel Potent Anticancer Compound Optimized from a Natural Oridonin Scaffold Induces Apoptosis and Cell Cycle Arrest through the Mitochondrial Pathway” (J Med Chem, 2017)
